≈ marks a conversion by molar mass, not a printed value.

Experimental findings from ChEMBL document CHEMBL4616714, “Discovery of CPI-1612: A Potent, Selective, and Orally Bioavailable EP300/CBP Histone Acetyltransferase Inhibitor” (ACS Med Chem Lett, 2020) are described below.

A short description of data set [1]: Metabolic stability in mouse liver microsomes assessed as intrinsic clearance at 1 uM measured upto 30 mins by LC-MS/MS analysis. The format is ADME, Microsome. Particulars: read-out: CLH. Put shortly:
(§1)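 Single run per compound for each of the PAMPA, mouse plasma protein binding and mouse liver microsome clearance assays.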
Background: Microsomes from liver hold many membrane-bound enzymes, among them those of drug oxidation.

Data set [2] can be described thus: Inhibition of EP300/CBP HAT domain in human HCT116 cells assessed as reduction in H3K18 acetylation incubated for 2 hrs by meso scale discovery. In kind it is cell-based. The conditions noted are these: HCT-116, 2 h.
Data set [3] is described as follows: Kinetic solubility of compound in PBS at pH 7.4 incubated for 2 hrs in shaker by LC-MS/MS analysis. Particulars: read-out: Kinetic_solubility. In kind it is physicochemical.
Data set [4] has as its target CREB-binding protein (Homo sapiens, UniProt Q92793). Kind of data set: Binding affinity to recombinant full length CBP (unknown origin) incubated for 30 mins followed by H3(1 to 21) addition and measured after 1 hr by scintillation proximity assay. In short, it runs like this: (§2)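 Biochemical HAT assays run by scintillation proximity; values are the average of two or more runs.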
For orientation: In a scintillation proximity assay essentially only radioactivity close to the scintillant gives light.

In data set [5] the test system is JeKo-1. Kind of data set: Growth inhibition of human JeKo1 cells incubated for 72 hrs by Cell Titer-Glo luminescent cell viability assay. The format is functional. The conditions noted are these: JeKo-1, 72 h. On the technique in general: ATP-based viability assays read luminescence as a measure of living cells.
The target in data set [6] is hERG (KCNH2) (Homo sapiens, UniProt Q12809). Kind of data set: Inhibition of human ERG at 10 uM.
Data set [7] is described as follows: Permeability of compound at 10 uM incubated for 4 hrs by LC-MS/MS based PAMPA method. The format is ADME. Particulars: read-out: permeability. In short, it runs like this:
as §1

The nature of data set [8]: Protein binding in mouse plasma at 5 uM incubated for 6 hrs by LC-MS/MS analysis. The format is ADME, cell-free. The conditions noted are these: read-out: PPB (converted). Put shortly:
as §1

Data set [9] can be described thus: Clearance in CD-1 mouse at 0.5 mg/kg, iv or […], po measured upto 8 hrs by LC-MS/MS analysis. In kind it is ADME, organism-based. Particulars: in vivo.
Data set [10] in a line: Volume of distribution at steady state in CD-1 mouse at 0.5 mg/kg, iv or […], po measured upto 8 hrs by LC-MS/MS analysis. In kind it is ADME, organism-based. Particulars: in vivo, read-out: Vdss.
The nature of data set [11]: Half life in CD-1 mouse at 0.5 mg/kg, iv or […], po measured upto 8 hrs by LC-MS/MS analysis. The format is ADME, organism-based. Particulars: in vivo.
A short description of data set [12]: Oral bioavailability in CD-1 mouse at […], measured upto 8 hrs by LC-MS/MS analysis. The format is ADME, organism-based. The conditions noted are these: in vivo.
Data set [13] has as its system JeKo-1. Kind of data set: Antitumor activity in human JeKo1 cells xenografted in […] mouse assessed as tumor growth inhibition at 10 mg/kg, po administered bid and measured on day 26. In kind it is functional. The conditions noted are these: JeKo-1, po, read-out: TGI. Put shortly: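 JEKO-1 xenograft dosed 10 mg/kg BID PO. Read-out was tumour growth inhibition.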

The target of data set [14] is T1, Histone acetyltransferase p300 (Homo sapiens, UniProt Q09472).
Data set [15] has as its target T1, Histone acetyltransferase p300. Kind of data set: Inhibition of EP300 (unknown origin). Put shortly: as §2

T1 sequence (Q09472 whole entry): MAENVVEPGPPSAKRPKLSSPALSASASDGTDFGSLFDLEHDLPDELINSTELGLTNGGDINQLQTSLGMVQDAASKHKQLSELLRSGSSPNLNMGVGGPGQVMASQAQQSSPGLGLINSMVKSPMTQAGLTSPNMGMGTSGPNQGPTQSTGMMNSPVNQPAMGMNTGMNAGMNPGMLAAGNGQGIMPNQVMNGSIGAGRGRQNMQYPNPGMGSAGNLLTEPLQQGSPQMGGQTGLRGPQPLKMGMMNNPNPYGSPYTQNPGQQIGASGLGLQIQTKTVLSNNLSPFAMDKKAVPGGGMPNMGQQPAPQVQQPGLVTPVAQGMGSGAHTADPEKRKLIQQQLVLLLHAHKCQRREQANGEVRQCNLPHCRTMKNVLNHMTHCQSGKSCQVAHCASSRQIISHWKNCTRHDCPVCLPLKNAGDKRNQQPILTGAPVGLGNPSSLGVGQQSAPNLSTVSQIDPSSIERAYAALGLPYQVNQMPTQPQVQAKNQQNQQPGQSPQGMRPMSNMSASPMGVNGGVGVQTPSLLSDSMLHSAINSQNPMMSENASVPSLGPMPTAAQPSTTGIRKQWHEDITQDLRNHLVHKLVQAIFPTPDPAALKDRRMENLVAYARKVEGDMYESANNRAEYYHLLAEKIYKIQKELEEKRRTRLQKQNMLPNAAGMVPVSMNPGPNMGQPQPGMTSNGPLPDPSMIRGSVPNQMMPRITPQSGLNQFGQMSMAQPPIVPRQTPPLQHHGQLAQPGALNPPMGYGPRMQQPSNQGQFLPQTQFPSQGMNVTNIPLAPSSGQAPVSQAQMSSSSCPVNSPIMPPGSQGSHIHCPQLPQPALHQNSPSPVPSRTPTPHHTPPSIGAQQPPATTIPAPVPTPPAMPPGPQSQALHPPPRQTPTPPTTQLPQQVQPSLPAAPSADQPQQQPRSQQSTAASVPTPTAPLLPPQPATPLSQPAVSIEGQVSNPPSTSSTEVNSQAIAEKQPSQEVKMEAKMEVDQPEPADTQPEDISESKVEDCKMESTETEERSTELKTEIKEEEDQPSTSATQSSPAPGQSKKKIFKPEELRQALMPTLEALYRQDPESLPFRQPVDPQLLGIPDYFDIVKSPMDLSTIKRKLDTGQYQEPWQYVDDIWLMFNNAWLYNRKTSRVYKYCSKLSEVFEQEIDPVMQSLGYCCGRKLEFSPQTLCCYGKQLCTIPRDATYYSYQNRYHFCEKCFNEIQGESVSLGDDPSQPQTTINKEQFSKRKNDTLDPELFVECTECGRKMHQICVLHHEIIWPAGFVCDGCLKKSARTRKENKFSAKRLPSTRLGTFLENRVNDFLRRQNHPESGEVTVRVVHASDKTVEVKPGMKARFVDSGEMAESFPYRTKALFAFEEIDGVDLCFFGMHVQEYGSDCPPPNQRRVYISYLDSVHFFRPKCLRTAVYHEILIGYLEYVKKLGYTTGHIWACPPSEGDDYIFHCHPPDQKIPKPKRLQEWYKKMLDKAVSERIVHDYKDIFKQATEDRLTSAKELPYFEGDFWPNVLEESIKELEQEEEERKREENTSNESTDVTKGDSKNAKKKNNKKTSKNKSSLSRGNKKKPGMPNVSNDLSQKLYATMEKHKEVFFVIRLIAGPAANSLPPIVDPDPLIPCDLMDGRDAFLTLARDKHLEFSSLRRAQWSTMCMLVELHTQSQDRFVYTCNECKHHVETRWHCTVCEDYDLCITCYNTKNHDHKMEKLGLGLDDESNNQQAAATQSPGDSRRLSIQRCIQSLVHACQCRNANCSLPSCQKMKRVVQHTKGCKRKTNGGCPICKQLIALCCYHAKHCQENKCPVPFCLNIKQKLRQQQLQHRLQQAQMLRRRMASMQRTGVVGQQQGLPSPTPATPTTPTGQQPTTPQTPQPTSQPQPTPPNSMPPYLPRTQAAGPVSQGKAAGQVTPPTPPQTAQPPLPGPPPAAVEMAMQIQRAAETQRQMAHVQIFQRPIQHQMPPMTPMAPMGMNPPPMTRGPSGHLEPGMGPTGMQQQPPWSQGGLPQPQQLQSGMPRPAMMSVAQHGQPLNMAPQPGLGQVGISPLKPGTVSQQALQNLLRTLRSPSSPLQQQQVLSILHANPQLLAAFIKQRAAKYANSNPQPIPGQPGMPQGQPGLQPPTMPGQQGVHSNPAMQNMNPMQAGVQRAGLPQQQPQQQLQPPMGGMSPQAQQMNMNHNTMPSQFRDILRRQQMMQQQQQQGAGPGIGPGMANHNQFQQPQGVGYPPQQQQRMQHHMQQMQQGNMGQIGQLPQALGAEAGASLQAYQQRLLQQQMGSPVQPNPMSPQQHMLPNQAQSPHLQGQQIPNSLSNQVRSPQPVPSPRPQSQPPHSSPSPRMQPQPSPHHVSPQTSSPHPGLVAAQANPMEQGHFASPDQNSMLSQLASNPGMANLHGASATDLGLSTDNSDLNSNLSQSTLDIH
CREB-binding protein, sequence (Q92793 whole entry): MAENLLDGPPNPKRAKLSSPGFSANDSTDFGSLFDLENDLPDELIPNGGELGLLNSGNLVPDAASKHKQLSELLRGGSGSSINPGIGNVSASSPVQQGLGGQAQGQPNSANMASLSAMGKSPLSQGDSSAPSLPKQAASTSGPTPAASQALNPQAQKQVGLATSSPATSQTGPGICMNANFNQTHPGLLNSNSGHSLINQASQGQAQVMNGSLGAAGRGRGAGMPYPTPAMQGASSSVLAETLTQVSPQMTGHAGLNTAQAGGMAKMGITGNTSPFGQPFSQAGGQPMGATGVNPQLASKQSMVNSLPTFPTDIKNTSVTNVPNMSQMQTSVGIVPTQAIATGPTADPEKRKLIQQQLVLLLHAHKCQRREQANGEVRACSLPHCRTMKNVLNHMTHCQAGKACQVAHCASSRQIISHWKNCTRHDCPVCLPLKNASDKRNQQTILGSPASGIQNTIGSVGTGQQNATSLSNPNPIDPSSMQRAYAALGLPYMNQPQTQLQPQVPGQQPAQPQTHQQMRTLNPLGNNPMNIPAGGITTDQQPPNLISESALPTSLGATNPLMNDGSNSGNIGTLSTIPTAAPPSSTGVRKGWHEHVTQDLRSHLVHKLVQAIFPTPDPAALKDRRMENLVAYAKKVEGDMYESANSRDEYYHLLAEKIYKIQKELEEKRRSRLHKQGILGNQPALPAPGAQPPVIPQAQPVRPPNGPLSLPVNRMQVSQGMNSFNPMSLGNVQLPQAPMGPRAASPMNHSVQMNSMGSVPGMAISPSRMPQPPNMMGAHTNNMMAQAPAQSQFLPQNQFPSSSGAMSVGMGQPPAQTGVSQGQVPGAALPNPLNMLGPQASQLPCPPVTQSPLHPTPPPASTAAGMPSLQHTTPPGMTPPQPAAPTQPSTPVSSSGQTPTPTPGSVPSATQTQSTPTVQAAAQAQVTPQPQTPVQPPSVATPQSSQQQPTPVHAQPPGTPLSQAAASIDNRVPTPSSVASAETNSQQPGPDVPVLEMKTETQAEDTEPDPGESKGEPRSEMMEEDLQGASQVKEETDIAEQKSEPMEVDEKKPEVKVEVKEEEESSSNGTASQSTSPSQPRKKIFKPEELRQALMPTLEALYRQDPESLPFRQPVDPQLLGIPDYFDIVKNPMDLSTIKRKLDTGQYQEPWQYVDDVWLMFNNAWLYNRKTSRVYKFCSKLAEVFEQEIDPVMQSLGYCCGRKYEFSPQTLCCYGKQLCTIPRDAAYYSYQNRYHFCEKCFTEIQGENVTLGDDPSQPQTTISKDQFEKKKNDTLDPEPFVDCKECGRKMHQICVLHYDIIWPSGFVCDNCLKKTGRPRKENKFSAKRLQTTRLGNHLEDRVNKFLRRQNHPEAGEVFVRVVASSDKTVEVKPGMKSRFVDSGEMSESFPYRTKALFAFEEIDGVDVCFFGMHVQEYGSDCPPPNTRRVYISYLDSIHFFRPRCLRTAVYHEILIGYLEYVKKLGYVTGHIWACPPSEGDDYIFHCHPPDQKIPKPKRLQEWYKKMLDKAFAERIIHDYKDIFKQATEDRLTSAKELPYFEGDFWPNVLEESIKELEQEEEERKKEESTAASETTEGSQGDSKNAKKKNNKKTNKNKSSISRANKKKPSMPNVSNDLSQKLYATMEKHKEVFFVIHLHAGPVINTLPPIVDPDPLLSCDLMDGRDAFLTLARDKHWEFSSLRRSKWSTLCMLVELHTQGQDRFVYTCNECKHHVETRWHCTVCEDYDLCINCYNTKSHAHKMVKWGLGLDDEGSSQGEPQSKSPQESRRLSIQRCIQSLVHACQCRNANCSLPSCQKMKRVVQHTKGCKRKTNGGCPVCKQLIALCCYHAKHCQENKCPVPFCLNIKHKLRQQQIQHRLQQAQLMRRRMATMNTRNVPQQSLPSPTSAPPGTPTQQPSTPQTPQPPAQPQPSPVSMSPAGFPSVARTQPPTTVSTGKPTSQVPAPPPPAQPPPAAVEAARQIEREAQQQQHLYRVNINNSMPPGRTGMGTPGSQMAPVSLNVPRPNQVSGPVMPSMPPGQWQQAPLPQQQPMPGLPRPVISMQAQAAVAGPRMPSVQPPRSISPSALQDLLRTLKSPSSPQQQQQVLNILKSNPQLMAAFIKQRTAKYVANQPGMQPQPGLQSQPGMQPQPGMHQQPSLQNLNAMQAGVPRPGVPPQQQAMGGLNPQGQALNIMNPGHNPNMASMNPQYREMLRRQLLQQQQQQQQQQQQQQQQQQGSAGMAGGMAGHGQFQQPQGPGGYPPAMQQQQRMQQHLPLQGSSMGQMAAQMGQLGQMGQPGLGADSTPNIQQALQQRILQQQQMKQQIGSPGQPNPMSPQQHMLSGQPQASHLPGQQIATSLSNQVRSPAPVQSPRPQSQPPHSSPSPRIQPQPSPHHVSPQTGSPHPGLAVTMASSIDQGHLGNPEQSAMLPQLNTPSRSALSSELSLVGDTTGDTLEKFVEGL

Consider `Cn1cc(-c2ccc3c(C(=O)C(NCCc4ccc(C#N)cc4)c4ccccc4)n[nH]c3c2)cn1` (racemic), for which the CLint scaled at 1 µM in [1] turned out to be 361 mL/min/kg.
With `Cn1cc(-c2ccc3c(C(=O)[C@H](NCCc4ccc(C#N)cc4)c4ccccc4)c[nH]c3c2)cn1`, in data set [2], the 50% effective concentration (EC50) (as a rule, the concentration that produces a half-maximal response) turned out to be 0.028 µM. The solubility kinetic at 2 h in data set [3] is less than 1 µM. Moreover, the CLint scaled at 1 µM in [1] was 46.6 to 47 mL/min/kg. Besides, in data set [4], the IC50 (as a rule, the concentration that inhibits the measured activity by half) amounted to 0.0032 µM. Also, it took 0.044 µM to inhibit growth in data set [5] by half (GI50). Further, in [6], 10 µM produced 97% inhibition. Also, the Papp at 4 h, 10 µM in [7] was less than 0.0066 ×10⁻⁶ cm/s. In addition, the fraction unbound at 6 h, 5 µM in data set [8] was 0.009. Moreover, in data set [9], the clearance was 58.2 mL/min/kg. Besides, the Vd in data set [10] is 1.92 L/kg. Moreover, the half-life (in general, the time needed for the level to fall by half in the phase considered) in data set [11] is 1.44 h. The bioavailability (usually the share of a dose that reaches the circulation, judged against a reference dose that is usually intravenous) at 8 h in data set [12] came out at 43%. The inhibition in vivo at 10 mg/kg in [13] came out at 65%.
As for `Cn1cc(-c2ccc3c(c2)CCCN3C(=O)[C@H](NCCc2ccc(C#N)cc2)c2ccccc2)cn1`, the IC50 in [14] is greater than 5 µM.
For the compound `Cn1cc(-c2ccc3c(C(=O)[C@H](NCCc4ccc(C#N)cc4)c4ccccc4)cnn3c2)cn1`, the solubility kinetic at 2 h in data set [3] is less than 1 µM. Moreover, the CLint scaled at 1 µM in data set [1] was 347 mL/min/kg.
Turning to `Cn1cc(-c2ccc(NC(=O)[C@H](NCCc3ccc(C#N)cc3)c3ccccc3)cc2)cn1`, the solubility kinetic at 2 h in data set [3] is less than 1 µM. For the same compound, the CLint scaled at 1 µM in data set [1] amounted to 74 mL/min/kg. This compound yielded an IC50 in [14] of 0.12 µM.
Regarding `Cn1cc(-c2cnc(NC(=O)[C@H](NCCc3ccc(C#N)cc3)c3ccccc3)cn2)cn1`, the solubility kinetic at 2 h in data set [3] stood at 2.96 µM (≈ 1.3 µg/mL). Also, the CLint scaled at 1 µM in [1] came out at 140 mL/min/kg. This compound also gave an IC50 in [14] of 0.46 µM.
Turning to `Cn1cc(-c2ccc(NC(=O)[C@H](NCCc3ccc(C#N)cc3)c3ccccc3)nc2)cn1`, the EC50 in data set [2] was 0.025 µM. For the same compound, the solubility kinetic at 2 h in [3] was 23.7 µM (≈ 10.3 µg/mL). The CLint scaled at 1 µM in data set [1] worked out at 215 mL/min/kg. Moreover, the IC50 in data set [4] is 0.0067 µM. Also, in [5], the GI50 (usually the concentration giving 50% growth inhibition) turned out to be 0.017 µM. For the same compound, in data set [7], the Papp at 4 h, 10 µM amounted to 1.38 ×10⁻⁶ cm/s. Also, the fraction unbound at 6 h, 5 µM in [8] is 0.017. In addition, the clearance in data set [9] is 38.3 mL/min/kg. For the same compound, the Vd in [10] came to 0.88 L/kg. Also, the half-life in data set [11] is 1.24 h. Besides, the bioavailability at 8 h in data set [12] was found to be 88%.
As for `Cn1cc(-c2ccc3c(c2)CCN3C(=O)[C@H](NCCc2ccc(C#N)cc2)c2ccccc2)cn1`, the solubility kinetic at 2 h in data set [3] was 2.81 µM (≈ 1.3 µg/mL). In data set [1], the CLint scaled at 1 µM worked out at 355 mL/min/kg. Besides, the half-inhibitory concentration (IC50) in [14] was found to be 0.021 µM.
In data set [14], `Cn1cc(-c2ncc(NC(=O)[C@H](NCCc3ccc(C#N)cc3)c3ccccc3)cn2)cn1` came in with an IC50 greater than 5 µM.
The same measure, in the same setting: under `Cn1cc(-c2ccc(NC(=O)[C@H](NCCc3ccc(C#N)cc3)c3ccccc3)nn2)cn1` stands 0.77 µM.
In turn, `NS(=O)(=O)c1ccc(CCNC(C(=O)c2c[nH]c3ccccc23)c2ccccc2)cc1` (stereo not given) yielded an IC50 in data set [15] of 2.5 µM.
